Compounds with a hit are over-represented: about 1.6% of the library has one in this group of screens.
PPC-1+TRAIL kill: compounds killing PPC-1 cancer cells with TRAIL present (potentiator screen, no TRAIL-free arm) | cell killing (% activity), % at 4 µM or 5 µM | PPC-1 cells + TRAIL, ATPLite viability luminescence | hit rate 0.41% among 220,000;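 active means cell killing above 50% in the first pass at 4 µM, then a duplicate retest at 5 µM averaging 50% or more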;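 further: plate controls were cells with TRAIL plus DMSO for no effect and medium-only wells lacking cells for full effect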
FLuc inh counter: Photinus pyralis luciferase inhibition counter-screen; P08659; ATPLite firefly luciferase biochemical luminescence, 10 min; inhibition, % at 10 µM; hit rate 1.5% among 200,000;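 active means inhibition above about 50% when tested at 10 µM, limit read from the data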
Target sequence (P08659 whole entry, looked up): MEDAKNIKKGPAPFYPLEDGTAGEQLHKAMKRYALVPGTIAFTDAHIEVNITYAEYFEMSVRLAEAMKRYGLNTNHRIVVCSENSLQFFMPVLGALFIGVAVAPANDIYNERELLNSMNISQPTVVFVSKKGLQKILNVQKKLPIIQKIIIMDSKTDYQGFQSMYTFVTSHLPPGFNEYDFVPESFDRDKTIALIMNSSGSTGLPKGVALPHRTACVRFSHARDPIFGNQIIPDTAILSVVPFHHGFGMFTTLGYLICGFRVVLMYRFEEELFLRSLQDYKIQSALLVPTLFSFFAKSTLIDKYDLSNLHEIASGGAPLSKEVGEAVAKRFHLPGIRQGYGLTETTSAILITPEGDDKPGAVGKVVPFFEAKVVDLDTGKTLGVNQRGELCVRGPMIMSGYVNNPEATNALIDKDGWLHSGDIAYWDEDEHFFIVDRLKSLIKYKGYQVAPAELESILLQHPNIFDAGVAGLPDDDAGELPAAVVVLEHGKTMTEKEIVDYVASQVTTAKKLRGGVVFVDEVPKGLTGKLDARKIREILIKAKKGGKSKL
TRAIL sens C8: sensitizes caspase-8 expressing cells to TRAIL | hit rate 1% among 360,000 | NB7+C8 cells + TRAIL, ATPlite viability luminescence | inhibition (viability loss, TRAIL sensitization), % at 10 µM | AID 624354;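 active means compounds causing at least 50% loss of cell viability in the single-dose screen, relative to plate controls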
FLuc stim CS: firefly luciferase counter-screen for stimulation assays. P08659. ATPlite luciferase biochemical, luminescence, 10 min; 0 = ATP-free wells, 1 = DMSO control. activation factor at 10 µM. 200,000 tested, under 10 active;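 active means luciferase activation factor, scaled between plate controls, of at least 2 with compound at 10 µM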
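Material: luciferase plus luciferin reagent, cell-free. Medium: PBS buffer for ATP. Also added: ATP substrate, dispensed from a 10.24 µM working solution in PBS. Doses: test compounds dosed from 2 mM stocks in 100% DMSO. Incubation: 10 min post-reagent at room temperature. Technique: light output (luminescence). Read-out basis: luminescence gain marking luciferase activators.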
The depositor's hits bear a star; . = not tested or not shown; ! = not active in a repeat.

SMILES | PPC-1+TRAIL kill | FLuc inh counter | TRAIL sens C8 | FLuc stim CS
COc1cc(CNc2ccc(N3CCCC3)cc2)ccc1OCc1ccccc1F | -0.1 | 57.0* | 30.5 | 0.4
O=C(O)c1cccc2c1C(=O)c1cc([N+](=O)[O-])ccc1-2 | . | . | 4.1 | .
Oc1c(C=Nc2cccc3cccnc23)sc2ccccc12 | 3.1 | 82.0* | . | 0.2
Clc1ccc(-c2cn3cc(Br)ccc3n2)cc1Cl | 31.7 | 53.4* | 35.6 | 0.5
CCOc1cc(NC(=S)NCC2CCCO2)c(OCC)cc1NC(=O)CC(C)C (centres undefined) | 20.7 | -3.7 | 38.4 | 1
N/C(CCS(=O)(=O)c1ccc(Cl)cc1)=N\OC(=O)c1ccccc1Cl | -8.7 | . | 38.3 | .
CCOC(=O)c1sc(N(Cc2ccccc2)C(=O)CCl)nc1C | . | . | 86.7* | .
O=C(/C=C/c1ccccc1)NC(=S)Nc1ccccc1C(=O)NC1CCCCC1 | 6.1 | -5.9 | 4.2 | 1.1
Cc1ccn2c(=O)nc(SCC(=O)c3ccc(Cl)cc3)nc2c1 | . | . | 10.5 | .
CN1CCN(c2ccc3sc(-n4ccc5ccccc54)nc3c2)CC1 | . | . | 67.8* | .
CN(C)S(=O)(=O)c1ccc(-c2csc(N/N=C/c3ccco3)n2)cc1 | 12.4 | . | 71.8* | .
N/C(=N\OC(=O)c1ccc(Cl)cc1)c1ccc(Cl)cc1 | -2.0 | 36.6 | 87.8* | 0.6
COc1ccc(/C=C/C(=O)NCCN=C2NS(=O)(=O)c3ccccc32)cc1 | -5.3 | 8.4 | 4.0 | 0.9
OCC1OC(n2ccc3c(NO)ncnc32)C(O)C1O (centres undefined) | . | . | 92.1* | .
COc1ccc2[nH]c3c(c2c1)CCNC3=O | . | . | -6.7 | .
C#CCOCCOCCOCCNc1nc(N2CCN(C(=O)CCCCCCCCCCNC(=O)[C@H](CCCCN)n3cc(C[C@@H](C)CC)nn3)CC2)nc(N2CCN(C(=O)CCCCCCCCCCNC(=O)[C@H](CCCCN)n3cc(C[C@@H](C)CC)nn3)CC2)n1 | . | . | 94.8* | .
Cc1nc(NC(=O)c2cc3ccccc3o2)sc1C | . | . | 53.9* | .
CC[C@H](C)[C@H]1O[C@]2(CC[C@@H]1C)C[C@@H]1C[C@@H](CC=C(C)[C@@H](O[C@H]3C[C@H](OC)[C@@H](O[C@H]4C[C@H](OC)[C@@H](O)[C@H](C)O4)[C@H](C)O3)[C@@H](C)C=CC=C3CO[C@@H]4[C@H](O)C(C)=C[C@@H](C(=O)O1)[C@]34O)O2 | . | . | 71.0* | .
COc1ccc(-n2nc(C(=O)NCC(=O)N3CCN(c4ccccn4)CC3)c3ccccc3c2=O)cc1 | 43.6 | 67.7* | 29.4 | 0.3
CCCCN(CC)CCCNC(=O)C1c2ccccc2C(=O)N(C)C1c1cn(C)c2ccccc12 (centres undefined) | -8.4 | -3.4 | 61.4* | 1
CCc1ccc(C(=O)Nc2cc(C)ccc2F)s1 | 9.8 | 15.8 | 52.8* | 0.8
COc1ccc([N+](=O)[O-])cc1NC(=O)C1CCCCC1C(=O)O (centres undefined) | 18.2 | -7.1 | -23.4 | 1.1
Cc1cc(C)n2nc(C(=O)Nc3ccc(S(=O)(=O)N4CCCC4)cc3)nc2n1 | 12.0 | . | -7.2 | .
COc1ccc(Nc2nc3ccccc3n2C)cc1 | . | . | -3.1 | .
C=CC(=O)Nc1cccc(Nc2nc(N[C@H]3CC[C@H](N(C)C)CC3)nc3c2ncn3C(C)C)c1 | . | . | 82.7* | .
SMILES | PPC-1+TRAIL kill | FLuc inh counter | TRAIL sens C8 | FLuc stim CS
COc1ccc(-c2cn(CC[C@@H]3CC[C@H](NC(=O)Cc4ccccn4)[C@@H](CO)O3)nn2)cc1 | . | . | 1.2 | .
CCc1c(C)nc2cc(-c3ccc(Cl)cc3)[nH]n2c1=O | . | . | -0.2 | .
Cc1ccc(NC(=O)c2ccc(CSc3nnnn3C)cc2)cc1 | 38.7 | 56.6* | 57.7* | 0.4
COc1ccc(/C=C2\CC/C(=C\c3ccc(OC)c(OC)c3)C2=O)cc1OC | 38.6 | 66.4* | 63.6* | 0.3
COc1cc(C(=O)Nc2ccc3c(c2)OCCO3)ccc1OC(F)F | 21.6 | 59.2* | 40.4 | 0.4
O=C(Nc1ccc(Cl)cc1)N1CCCC(Cn2cccc2)C1 (centres undefined) | 11.7 | . | 22.3 | .
CCc1nc2ccccc2c(C(=O)OCC(=O)Nc2cccc(S(=O)(=O)N3CCOCC3)c2)c1C | -2.4 | -3.7 | 49.7* | 1
O=C(Nc1ccc(N2CCCCC2)cc1)c1ccc2c(c1)OCCO2 | 37.6 | 64.8* | 35.7 | 0.4
CC(=O)NC12CC3CC(C1)CC(C(=O)NCc1ccc(C)cc1)(C3)C2 | . | . | 12.1 | .
CCOC(=O)c1c2c(n(Cc3ccccc3)c1C)C(=O)C(=O)c1ccccc1-2 | . | . | 92.8* | .
C#Cc1ccc(NC(=O)C2(C)CCN2C(=O)Cc2ccc(C(C)C)cc2)cc1 (centres undefined) | . | . | 52.5* | .
O=C(/C=C/c1ccco1)Nc1scc(-c2ccccc2)c1C(=O)O | 48.0 | . | 54.3* | .
CC1(C)CNC(=O)c2sc(NC(=O)c3ccccc3Cl)nc2C1 | 3.6 | 5.1 | -14.0 | 0.9
Cn1ncc(Cl)c1C(=O)Nc1nc2ccc(Cl)cc2s1 | 21.0 | 60.3* | 27.3 | 0.4
CC1(C)Cc2c(sc(NC(=O)c3ccc(Br)o3)c2C#N)CO1 | 49.6 | 63.7* | 37.2 | 0.4
CC(NC(=O)c1csc2ccccc12)C1CCCO1 (centres undefined) | 8.1 | -4.1 | 6.7 | 1
O=C(NC1CC1)C1CCN(C2CCN(C(=O)/C=C/c3ccc(F)cc3)CC2)CC1 | 6.3 | -2.9 | 1.6 | 1
CCCCOc1ccc(-c2nc(-c3cccnc3)no2)cc1 | 31.4 | 22.3 | 16.6 | 0.8
O=C(NC(=S)N(CCO)Cc1ccccc1)c1ccc(F)cc1Cl | . | . | -10.0 | .
COc1ccc(-n2nc(C(=O)NCC(=O)N3CCN(c4ccccc4)CC3)c3ccccc3c2=O)c(OC)c1 | . | . | 61.5* | .
O=C(N/N=C/c1ccccc1F)c1cc2c(ccc3ccccc32)o1 | . | . | 2.8 | .
CC(=O)N/N=c1\sc2ccccc2n1C | 22.7 | -7.6 | -0.1 | 1.1
O=C(Nc1ccc(Cl)cc1)NN1CC(=O)N(c2cccc(C(F)(F)F)c2)CC1=O | 35.6 | . | -6.4 | .
O=C(NCCN1CCOCC1)c1ccc(NS(=O)(=O)c2cccc([N+](=O)[O-])c2)cc1 | . | . | -0.4 | .
CCc1nnc(NC(=O)c2ccc(Cl)nc2)s1 | 26.8 | 53.1* | 23.0 | 0.5
SMILES | PPC-1+TRAIL kill | FLuc inh counter | TRAIL sens C8 | FLuc stim CS
N/C(=N\OC(=O)c1ccco1)c1ccc(Cl)cc1 | 3.3 | 34.5 | -6.3 | 0.7
O=C1NC(=O)C2(CCCCC2C2CCCCC2)N1 (centres undefined) | . | . | -19.5 | .
O=C(Nc1nccs1)c1sc2ccccc2c1Cl | 38.8 | 85.1* | 74.3* | 0.1
Cc1nc(N)nc(N)c1CCCc1ccc(Cl)c(Cl)c1 | . | . | 73.0* | .
CC(NC(=O)c1sc2ccccc2c1Cl)C1CCCO1 (centres undefined) | 22.5 | 62.6* | 36.1 | 0.4
CCOC(=O)CSc1nnc(NC(=O)c2ccc3c(c2)OCO3)s1 | . | . | 69.7* | .
Cc1ccc([N+](=O)[O-])cc1N/C=C1\CCCCC1=O | 26.8 | 12.4 | 3.9 | 0.9
COc1cc(OC)cc(-c2noc(-c3csc([C@H]4C[C@H](O)[C@@H](CO)O4)n3)n2)c1 | . | . | 22.2 | .
Cc1ccc(C(=O)Sc2cccccc2=O)cc1 | . | . | 60.7* | .
COc1ccc(-c2nn(-c3ccccc3)cc2/C=N/N2C(=O)CSC2=S)cc1 | -11.8 | -5.7 | 69.2* | 1.1
Cc1cccc2sc(NNC(=O)c3cc(-c4cccs4)nc4ccccc34)nc12 | 9.2 | -1.1 | 50.4* | 1
Cc1ccc2oc(/N=C(\N)NC(=O)C3CC3)nc2c1 | 28.6 | . | 50.5* | .
CCN(CC)c1ccc(/C=C2\C(=O)c3ccc(C(=O)O)cc3C2=O)cc1 | 15.3 | 91.9* | 1.4 | 0.1
Cn1c(=NC(=O)c2cccc([N+](=O)[O-])c2)sc2ccccc21 | -1.0 | 7.8 | 56.6* | 0.9
CCOc1ccc(NC(=S)NC(=O)c2ccco2)cc1 | 26.5 | . | -1.3 | .
Cc1[nH]nc(C(=O)NN=Cc2ccccc2Cl)c1N=NN(C)C | . | . | 3.6 | .

Bioassay records deposited in PubChem BioAssay by Sanford-Burnham Center for Chemical Genomics.
